ChEMBL document CHEMBL4304834, “3-Amino-chromanes and Tetrahydroquinolines as Selective 5-HT2B, 5-HT7, or σ1 Receptor Ligands” (ACS Med Chem Lett, 2019)

Assays:
[1] = target: 5-hydroxytryptamine receptor 1E (Homo sapiens, UniProt P28566); assay: Displacement of [3H]-HT from human recombinant 5-HT1E receptor expressed in stable HEK cells after 90 mins by microbeta scintillation counting method; format: cell-based
Procedure, shortened: (§1)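 Radioligand binding run by the NIMH Psychoactive Drug Screening Program. […] Otherwise Ki comes from sigmoidal curve fits of triplicate measurements in a single experiment, or is averaged over repeated experiments each run in triplicate.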

[2] = target: 5-hydroxytryptamine receptor 7 (Homo sapiens, UniProt P34969); assay: Displacement of [3H]-LSD from human recombinant 5-HT7 receptor expressed in stable HEK cells at 10 uM after 90 mins by microbeta scintillation counting method relative to control; format: cell-based; procedure, shortened: as §1
[3] = target: Beta-1 adrenergic receptor (Homo sapiens, UniProt P08588); assay: Displacement of [125I]-pindolol from human recombinant adrenergic Beta1 receptor expressed in Flp-In CHO cells at 10 uM after 90 mins by microbeta scintillation counting method relative to control; format: cell-based; procedure, shortened: as §1
[4] = target: 5-hydroxytryptamine receptor 2A (Homo sapiens, UniProt P28223); assay: Displacement of [3H]-Ketanserin from human recombinant 5-HT2A receptor transiently expressed in HEKT cells at 10 uM after 90 mins by microbeta scintillation counting method relative to control; format: cell-based; procedure, shortened: as §1
Histamine H1 receptor = Histamine H1 receptor (Homo sapiens, UniProt P35367); assay: Displacement of [3H]-Pyrilamine from human recombinant histamine H1 receptor expressed in stable HEK cells at 10 uM after 90 mins by microbeta scintillation counting method relative to control; format: cell-based
[5] = target: Kappa-type opioid receptor (Homo sapiens, UniProt P41145); assay: Displacement of [3H]-U69593 from human recombinant KOR receptor expressed in stable HEK cells at 10 uM after 90 mins by microbeta scintillation counting method relative to control; format: cell-based
Mu-type opioid receptor = Mu-type opioid receptor (Homo sapiens, UniProt P35372); assay: Displacement of [3H]-DAMGO from human recombinant MOR receptor expressed in stable HEK cells at 10 uM after 90 mins by microbeta scintillation counting method relative to control; format: cell-based; procedure, shortened: as §1
[6] = target: T1, Muscarinic acetylcholine receptor M5 (Homo sapiens) (UniProt P08912); assay: Displacement of [3H]-QNB/[3H]-NMS from human recombinant Muscarinic acetylcholine M5 receptor expressed in stable CHO cells at 10 uM after 90 mins by microbeta scintillation counting method relative to control; format: cell-based
T1 sequence (whole entry): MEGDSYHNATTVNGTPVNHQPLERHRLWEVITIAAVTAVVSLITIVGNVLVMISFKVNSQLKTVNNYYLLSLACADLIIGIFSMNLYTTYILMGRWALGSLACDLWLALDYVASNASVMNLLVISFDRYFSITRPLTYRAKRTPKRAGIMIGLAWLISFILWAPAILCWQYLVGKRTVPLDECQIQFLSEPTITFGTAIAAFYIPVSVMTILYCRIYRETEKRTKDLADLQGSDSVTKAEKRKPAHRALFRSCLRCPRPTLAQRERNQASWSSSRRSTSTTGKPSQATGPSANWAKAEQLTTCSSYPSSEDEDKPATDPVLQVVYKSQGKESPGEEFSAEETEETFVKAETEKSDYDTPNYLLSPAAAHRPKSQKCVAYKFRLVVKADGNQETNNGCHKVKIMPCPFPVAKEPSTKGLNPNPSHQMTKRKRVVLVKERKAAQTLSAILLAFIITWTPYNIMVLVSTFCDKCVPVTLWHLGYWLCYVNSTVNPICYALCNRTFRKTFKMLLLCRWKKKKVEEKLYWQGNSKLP

[7] = target: Alpha-2B adrenergic receptor (Homo sapiens) (UniProt P18089); assay: Displacement of [3H]-Rauwolscine from human recombinant adrenergic Alpha2B receptor expressed in HEKT cells at 10 uM after 90 mins by microbeta scintillation counting method relative to control; format: cell-based
[8] = target: Sodium-dependent dopamine transporter (Homo sapiens, UniProt Q01959); assay: Displacement of [3H]-Win35428 from human recombinant DAT receptor expressed in stable HEK cells at 10 uM after 90 mins by microbeta scintillation counting method relative to control; format: cell-based
[9] = target: T2, D(4) dopamine receptor (Homo sapiens) (UniProt P21917); assay: Displacement of [3H]-methylspiperone from human recombinant dopamine D4 receptor expressed in Stable HEK cells at 10 uM after 90 mins by microbeta scintillation counting method relative to control; format: cell-based
T2 sequence (whole entry): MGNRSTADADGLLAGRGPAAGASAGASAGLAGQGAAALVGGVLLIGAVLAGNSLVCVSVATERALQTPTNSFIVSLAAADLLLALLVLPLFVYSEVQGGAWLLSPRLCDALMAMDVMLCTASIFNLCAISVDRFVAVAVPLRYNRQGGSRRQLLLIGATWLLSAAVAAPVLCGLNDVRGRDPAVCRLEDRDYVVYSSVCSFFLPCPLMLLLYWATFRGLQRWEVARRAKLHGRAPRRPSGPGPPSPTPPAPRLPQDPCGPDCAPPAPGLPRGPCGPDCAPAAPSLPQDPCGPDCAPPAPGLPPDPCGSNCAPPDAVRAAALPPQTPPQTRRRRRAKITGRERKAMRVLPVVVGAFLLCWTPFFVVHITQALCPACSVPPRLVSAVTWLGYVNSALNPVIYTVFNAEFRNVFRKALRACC

Homo sapiens [10] = species on record: Homo sapiens; assay: Selectivity index, ratio of Ki for human recombinant adrenergic alpha1A receptor to Ki for human recombinant sigma1 receptor
Procedure, shortened: (§2)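 Both Ki values in each ratio come from NIMH Psychoactive Drug Screening Program radioligand binding. […] Other targets were given full binding curves, measured in triplicate, and Ki was taken from a sigmoidal curve fit. Some values were repeated in duplicate or triplicate independent experiments.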

Homo sapiens [11] = species on record: Homo sapiens; assay: Selectivity index, ratio of Ki for human recombinant 5-HT6 receptor to Ki for human recombinant sigma1 receptor
Homo sapiens [12] = species on record: Homo sapiens; assay: Selectivity index, ratio of Ki for human recombinant histamine H4 receptor to Ki for human recombinant sigma1 receptor; procedure, shortened: as §2
Homo sapiens [13] = species on record: Homo sapiens; assay: Selectivity index, ratio of Ki for human recombinant 5-HT1B receptor to Ki for human recombinant sigma1 receptor
661W [14] = assay: Cytotoxicity against mouse 661W cells at 200 uM after 24 hrs by MTT assay; format: cell-based
Procedure, shortened: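 661W cells treated 24 h with test agent at 10, 30, 100 and 200 μM. Viability is measured by MTT and compared with nontreated cells.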

Homo sapiens [15] = species on record: Homo sapiens; assay: Selectivity index, ratio of Ki for human recombinant DAT receptor to Ki for human recombinant sigma1 receptor
Homo sapiens [16] = species on record: Homo sapiens; assay: Selectivity index, ratio of Ki for human recombinant sigma2 receptor to Ki for human recombinant sigma1 receptor; procedure, shortened: as §2
Homo sapiens [17] = species on record: Homo sapiens; assay: Selectivity index, ratio of Ki for human recombinant Muscarinic acetylcholine M2 receptor to Ki for human recombinant sigma1 receptor; procedure, shortened: as §2
661W [18] = assay: Cytoprotective activity in mouse 661W cells assessed as inhibition of t-BHP induced oxidative stress by measuring increase in cell viability at 30 uM after 24 hrs by MTT assay (Rvb < 50%); format: functional
Homo sapiens [19] = species on record: Homo sapiens; assay: Selectivity index, ratio of Ki for human recombinant adrenergic Alpha2B receptor to Ki for human recombinant sigma1 receptor; procedure, shortened: as §2
Homo sapiens [20] = species on record: Homo sapiens; assay: Selectivity index, ratio of Ki for human recombinant dopamine D1 receptor to Ki for human recombinant sigma1 receptor; procedure, shortened: as §2

Sequence of 5-hydroxytryptamine receptor 1E (P28566 whole entry): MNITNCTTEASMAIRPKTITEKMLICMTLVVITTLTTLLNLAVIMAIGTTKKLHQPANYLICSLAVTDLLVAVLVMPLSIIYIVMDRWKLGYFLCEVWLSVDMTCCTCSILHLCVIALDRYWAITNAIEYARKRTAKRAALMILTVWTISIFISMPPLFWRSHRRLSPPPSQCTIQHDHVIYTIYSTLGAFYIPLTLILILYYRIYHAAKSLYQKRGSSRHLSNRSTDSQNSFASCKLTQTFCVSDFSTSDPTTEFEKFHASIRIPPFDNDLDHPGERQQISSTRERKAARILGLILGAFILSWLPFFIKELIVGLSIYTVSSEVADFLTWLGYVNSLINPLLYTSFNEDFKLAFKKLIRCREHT
Sequence of Alpha-2B adrenergic receptor (Homo sapiens) (P18089 whole entry): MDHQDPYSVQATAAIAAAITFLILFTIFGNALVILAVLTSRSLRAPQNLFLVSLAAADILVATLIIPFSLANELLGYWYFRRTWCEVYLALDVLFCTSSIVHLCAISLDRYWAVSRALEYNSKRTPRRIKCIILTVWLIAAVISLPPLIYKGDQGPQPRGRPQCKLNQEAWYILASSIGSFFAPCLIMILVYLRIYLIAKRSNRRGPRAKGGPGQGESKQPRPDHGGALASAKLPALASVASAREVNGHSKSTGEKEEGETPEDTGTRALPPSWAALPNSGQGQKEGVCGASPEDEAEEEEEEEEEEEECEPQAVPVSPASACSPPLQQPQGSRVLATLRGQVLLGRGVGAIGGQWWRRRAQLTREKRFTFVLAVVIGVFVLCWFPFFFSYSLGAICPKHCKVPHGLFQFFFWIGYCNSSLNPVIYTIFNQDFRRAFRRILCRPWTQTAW
Sequence of Histamine H1 receptor (P35367 whole entry): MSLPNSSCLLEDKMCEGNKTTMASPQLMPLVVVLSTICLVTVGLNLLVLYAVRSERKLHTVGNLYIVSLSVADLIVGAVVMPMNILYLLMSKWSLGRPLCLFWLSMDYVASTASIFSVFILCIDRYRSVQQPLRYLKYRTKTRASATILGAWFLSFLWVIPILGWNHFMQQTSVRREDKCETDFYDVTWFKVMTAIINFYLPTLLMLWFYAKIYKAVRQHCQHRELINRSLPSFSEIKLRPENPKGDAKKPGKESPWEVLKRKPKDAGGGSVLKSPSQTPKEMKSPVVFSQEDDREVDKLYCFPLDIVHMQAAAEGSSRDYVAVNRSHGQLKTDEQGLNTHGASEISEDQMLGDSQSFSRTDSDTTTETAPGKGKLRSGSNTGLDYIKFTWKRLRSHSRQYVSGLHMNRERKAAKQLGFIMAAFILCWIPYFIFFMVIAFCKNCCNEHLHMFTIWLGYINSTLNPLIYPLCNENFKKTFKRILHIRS
Sequence of Mu-type opioid receptor (P35372 whole entry): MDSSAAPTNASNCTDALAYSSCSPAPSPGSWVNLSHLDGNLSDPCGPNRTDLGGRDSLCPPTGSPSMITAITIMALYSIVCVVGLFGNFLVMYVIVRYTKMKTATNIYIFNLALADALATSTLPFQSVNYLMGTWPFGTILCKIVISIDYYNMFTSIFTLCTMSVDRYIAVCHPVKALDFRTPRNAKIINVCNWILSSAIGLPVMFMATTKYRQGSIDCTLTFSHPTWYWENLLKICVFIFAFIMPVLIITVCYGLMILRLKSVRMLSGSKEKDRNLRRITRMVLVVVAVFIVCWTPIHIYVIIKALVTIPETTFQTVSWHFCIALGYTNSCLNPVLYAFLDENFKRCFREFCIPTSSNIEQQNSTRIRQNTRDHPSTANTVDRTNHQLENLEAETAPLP
Sequence of 5-hydroxytryptamine receptor 7 (P34969 whole entry): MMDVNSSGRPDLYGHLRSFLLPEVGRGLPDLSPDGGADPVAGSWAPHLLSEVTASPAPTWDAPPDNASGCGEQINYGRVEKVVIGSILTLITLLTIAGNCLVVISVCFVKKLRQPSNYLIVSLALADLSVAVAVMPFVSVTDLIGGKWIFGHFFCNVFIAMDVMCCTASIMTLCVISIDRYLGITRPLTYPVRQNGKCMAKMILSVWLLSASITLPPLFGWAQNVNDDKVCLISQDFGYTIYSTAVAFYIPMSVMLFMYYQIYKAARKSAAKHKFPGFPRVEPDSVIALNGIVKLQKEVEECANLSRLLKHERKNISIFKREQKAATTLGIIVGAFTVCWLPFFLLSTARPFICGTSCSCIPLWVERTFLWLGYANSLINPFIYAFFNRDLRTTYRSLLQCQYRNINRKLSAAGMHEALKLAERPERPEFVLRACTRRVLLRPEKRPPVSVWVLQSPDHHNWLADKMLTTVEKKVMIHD
Sequence of 5-hydroxytryptamine receptor 2A (P28223 whole entry): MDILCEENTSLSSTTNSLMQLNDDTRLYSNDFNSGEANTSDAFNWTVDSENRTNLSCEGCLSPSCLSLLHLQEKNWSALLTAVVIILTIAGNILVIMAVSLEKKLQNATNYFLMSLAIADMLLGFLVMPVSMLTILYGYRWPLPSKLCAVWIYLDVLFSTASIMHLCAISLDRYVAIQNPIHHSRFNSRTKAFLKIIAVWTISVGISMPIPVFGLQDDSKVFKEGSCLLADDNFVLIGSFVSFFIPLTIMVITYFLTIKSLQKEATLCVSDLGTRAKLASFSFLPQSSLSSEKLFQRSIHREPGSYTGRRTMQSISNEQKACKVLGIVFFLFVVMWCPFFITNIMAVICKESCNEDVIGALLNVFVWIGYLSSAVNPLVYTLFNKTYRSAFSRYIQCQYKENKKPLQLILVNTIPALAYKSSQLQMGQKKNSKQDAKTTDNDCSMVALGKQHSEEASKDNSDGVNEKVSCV
Sequence of Kappa-type opioid receptor (P41145 whole entry): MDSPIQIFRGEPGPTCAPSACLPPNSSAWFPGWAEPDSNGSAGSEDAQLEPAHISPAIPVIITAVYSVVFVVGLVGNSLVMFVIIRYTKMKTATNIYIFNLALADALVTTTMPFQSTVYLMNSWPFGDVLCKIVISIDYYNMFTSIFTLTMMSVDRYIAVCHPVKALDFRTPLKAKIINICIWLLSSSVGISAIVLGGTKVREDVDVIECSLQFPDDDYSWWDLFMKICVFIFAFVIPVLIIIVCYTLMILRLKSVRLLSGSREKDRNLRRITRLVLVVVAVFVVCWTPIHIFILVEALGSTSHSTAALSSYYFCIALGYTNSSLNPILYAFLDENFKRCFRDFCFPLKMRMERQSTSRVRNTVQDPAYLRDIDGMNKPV
Sequence of Sodium-dependent dopamine transporter (Q01959 whole entry): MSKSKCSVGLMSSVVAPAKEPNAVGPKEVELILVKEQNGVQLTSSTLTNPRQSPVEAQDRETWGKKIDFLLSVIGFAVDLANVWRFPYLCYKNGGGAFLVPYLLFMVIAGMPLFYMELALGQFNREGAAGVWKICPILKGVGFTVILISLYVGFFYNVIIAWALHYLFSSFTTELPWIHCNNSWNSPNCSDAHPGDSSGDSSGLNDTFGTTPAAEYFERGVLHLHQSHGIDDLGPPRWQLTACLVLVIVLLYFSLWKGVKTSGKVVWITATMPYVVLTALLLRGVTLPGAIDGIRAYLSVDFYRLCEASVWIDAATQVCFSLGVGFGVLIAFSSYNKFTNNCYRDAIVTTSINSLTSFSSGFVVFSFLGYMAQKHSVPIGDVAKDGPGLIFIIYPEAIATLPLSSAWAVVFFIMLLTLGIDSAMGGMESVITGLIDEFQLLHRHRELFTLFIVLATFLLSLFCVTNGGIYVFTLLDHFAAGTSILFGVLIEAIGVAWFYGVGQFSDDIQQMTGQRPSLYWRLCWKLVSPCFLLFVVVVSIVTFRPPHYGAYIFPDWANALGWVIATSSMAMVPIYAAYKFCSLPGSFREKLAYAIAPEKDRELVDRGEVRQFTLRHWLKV
Sequence of Beta-1 adrenergic receptor (P08588 whole entry, looked up): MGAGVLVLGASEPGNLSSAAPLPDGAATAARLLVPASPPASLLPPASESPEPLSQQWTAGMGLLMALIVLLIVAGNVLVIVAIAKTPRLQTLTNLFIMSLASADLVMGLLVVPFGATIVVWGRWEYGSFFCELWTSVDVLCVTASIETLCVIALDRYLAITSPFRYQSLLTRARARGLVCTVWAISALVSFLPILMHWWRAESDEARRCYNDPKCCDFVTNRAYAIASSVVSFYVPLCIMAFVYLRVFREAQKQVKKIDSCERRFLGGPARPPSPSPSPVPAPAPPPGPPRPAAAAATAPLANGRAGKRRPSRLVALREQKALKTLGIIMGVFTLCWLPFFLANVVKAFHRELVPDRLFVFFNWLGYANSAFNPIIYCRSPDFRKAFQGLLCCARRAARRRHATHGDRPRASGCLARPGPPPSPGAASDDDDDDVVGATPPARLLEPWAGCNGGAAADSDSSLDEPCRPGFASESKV

SMILES	Ki [1] [µM]	inhibition [2] [%]	inhibition [3] [%]	inhibition [4] [%]	inhibition (Histamine H1 receptor) [%]	inhibition [5] [%]	inhibition (Mu-type opioid receptor) [%]	inhibition [6] [%]	inhibition [7] [%]	inhibition [8] [%]	inhibition [9] [%]	other results
CC[C@H]1c2ccccc2N(c2ccccc2)C[C@@]1(C)N (racemic)	> 10	–	–	–	–	–	–	–	–	–	–	–
C[C@@]12CN(c3ccccc3)c3ccccc3[C@@H]1CCN2 (racemic)	> 10	–	–	–	–	–	–	–	–	–	–	–
CC[C@H]1c2cc(C)ccc2OC[C@@]1(C)N (racemic)	> 10	< 50	< 50	< 50	< 50	< 50	< 50	< 50	< 50	< 50	< 50	–
COc1cc(OC)c2c(c1)OC[C@@]1(C)NCC[C@@H]21 (racemic)	> 10	–	–	–	< 50	< 50	< 50	< 50	< 50	< 50	< 50	Ratio Ki (Homo sapiens [10]): > 20; Ratio Ki (Homo sapiens [11]): > 20; Ratio Ki (Homo sapiens [12]): > 20; Ratio Ki (Homo sapiens [13]): > 20; Activity (661W [14]): Non-Toxic; Ratio Ki (Homo sapiens [15]): > 20; Ratio Ki (Homo sapiens [16]): > 200; Ratio Ki (Homo sapiens [17]): > 20; Activity (661W [18]): >80%; Ratio Ki (Homo sapiens [19]): > 20; Ratio Ki (Homo sapiens [20]): > 20
CC[C@H]1c2cc(OC)ccc2CC[C@@]1(C)N (racemic)	> 10	< 50	< 50	< 50	–	–	–	< 50	–	–	< 50	–
